We go through eleven molecules from ChEMBL document CHEMBL4219111, “Multifunctional 5,6-dimethoxybenzo[d]isothiazol-3(2H)-one-N-alkylbenzylamine derivatives with acetylcholinesterase, monoamine oxidases and β-amyloid aggregation inhibitory activities as potential agents against Alzheimer's disease” (Bioorg Med Chem, 2018).

Active and inactive are the calls of the source. The rule behind the calls is not given here. A value given as a limit tells only on which side of the number the result lay.

What is called IC50 is the concentration that inhibits the measured activity by half. In general, inhibition refers to the percentage by which the read-out fell short of the control. As usually defined, the Papp is the rate of passage across a membrane or cell layer, normalised by area and donor concentration. Low values mean poor permeation, high ones ready permeation.

One data set addresses Acetylcholinesterase (Electrophorus electricus, UniProt O42275). The data set is described as follows: Inhibition of Electrophorus electricus AChE using acetylthiocholine iodide as substrate measured after 15 mins by Ellman's method. (DTNB colorimetry detects thiols as they appear.)
A further data set is filed under the species Rattus norvegicus. The data set is described as follows: Inhibition of rat serum BuChE using butyrylthiocholine iodide as substrate measured at 50 uM after 15 mins by Ellman's method relative to control. The essentials: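 Rat serum (25%) as enzyme source; modified Ellman method in […] pH 7.4 with 1 mmol/L butyrylthiocholine iodide and 0.2% DTNB; 37 °C for 15 min, absorbance at 405 nm. Percent inhibition at 50 µM test compound, each concentration in triplicate.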

A short description of data set [1]: Antioxidant activity assessed as trolox equivalents of AAPH radical scavenging activity at 5 uM preincubated for 15 mins followed by AAPH addition measured every min for 90 mins by ORAC-FL assay. The format is functional. An outline of the steps:
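ORAC-FL in 75 mM phosphate buffer pH 7.4, 200 µL final. Sample plus fluorescein (150 nM final) pre-incubated 15 min at 37 °C, then AAPH added (12 mM final). Fluorescence read every minute for 90 min, ex 485/em 535 nm, normalized to FL+AAPH blank. Trolox standard 1-8 µM final; values given as µM Trolox equivalent per µM compound. Duplicate wells, at least three independent assays.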

Data set [2] has as its target Amyloid-beta precursor protein (Homo sapiens) (UniProt P05067). The data set is described as follows: Inhibition of self-induced aggregation of amyloid beta (1 to 42) (unknown origin) at 25 uM after 24 hrs by thioflavin T fluorescence-based fluorometric method relative to control. An outline of the steps:
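Aβ1-42 pretreated in HFIP 24 h at room temperature, dried, redissolved in DMSO. Peptide (25 µM final) incubated with compound (25 µM final) in 50 mM phosphate pH 7.4 for 24 h at 37 °C. ThT (5 µM) added in 50 mM glycine-NaOH pH 8.5; fluorescence read at ex 446/em 490 nm. Inhibition = (1 − IFi/IFc)×100 after background subtraction, triplicate.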

Data set [3] addresses T1, Amine oxidase [flavin-containing] A (Homo sapiens, UniProt P21397).
T1 sequence (P21397 whole entry): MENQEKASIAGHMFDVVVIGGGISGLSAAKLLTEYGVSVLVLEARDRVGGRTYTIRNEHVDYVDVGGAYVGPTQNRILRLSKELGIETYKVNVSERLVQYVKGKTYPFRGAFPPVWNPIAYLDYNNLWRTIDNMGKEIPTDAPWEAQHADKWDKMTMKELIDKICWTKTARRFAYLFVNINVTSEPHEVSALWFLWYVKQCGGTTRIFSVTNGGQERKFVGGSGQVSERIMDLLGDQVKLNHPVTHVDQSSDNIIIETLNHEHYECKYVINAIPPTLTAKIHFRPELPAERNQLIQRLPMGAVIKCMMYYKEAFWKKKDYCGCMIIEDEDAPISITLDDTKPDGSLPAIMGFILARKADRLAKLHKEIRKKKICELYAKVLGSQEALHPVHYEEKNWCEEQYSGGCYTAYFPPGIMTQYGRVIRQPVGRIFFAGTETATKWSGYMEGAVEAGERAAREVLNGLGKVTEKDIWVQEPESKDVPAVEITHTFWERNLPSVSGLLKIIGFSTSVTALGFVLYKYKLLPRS
The data set is described as follows: Inhibition of recombinant human MAO-A at 10 uM using kynuramine as substrate after 30 mins by fluorescence assay relative to control. To be noted: 0.5 h. The essentials: (§1)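 Recombinant human MAO-A or MAO-B, kynuramine substrate (45 µM for MAO-A, 30 µM for MAO-B), in 100 mM potassium phosphate pH 7.40 with 20.2 mM KCl and under 4% DMSO. Enzyme (7.5 µg/mL) starts the reaction; 30 min at 37 °C. Stopped with NaOH plus water, centrifuged, supernatant fluorescence read at ex 310/em 400 nm. Percent inhibition at 10 µM.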

Data set [4] has as its target T2, Amine oxidase [flavin-containing] B (Homo sapiens, UniProt P27338).
T2 sequence (P27338 whole entry): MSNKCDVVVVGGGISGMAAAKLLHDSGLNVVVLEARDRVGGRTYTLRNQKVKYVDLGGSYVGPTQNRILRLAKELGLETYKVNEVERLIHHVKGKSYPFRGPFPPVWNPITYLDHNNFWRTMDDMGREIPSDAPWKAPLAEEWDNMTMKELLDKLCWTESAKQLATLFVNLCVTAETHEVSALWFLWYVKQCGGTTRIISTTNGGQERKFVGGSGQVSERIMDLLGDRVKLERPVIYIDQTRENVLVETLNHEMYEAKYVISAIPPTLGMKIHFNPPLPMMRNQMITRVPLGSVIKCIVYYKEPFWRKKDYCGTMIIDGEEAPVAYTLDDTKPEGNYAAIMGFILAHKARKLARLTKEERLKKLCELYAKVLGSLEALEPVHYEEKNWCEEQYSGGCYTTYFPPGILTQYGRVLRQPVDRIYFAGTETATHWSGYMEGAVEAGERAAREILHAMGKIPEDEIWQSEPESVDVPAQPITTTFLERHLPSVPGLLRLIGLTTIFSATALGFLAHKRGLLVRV
The data set is described as follows: Inhibition of recombinant human MAO-B at 10 uM using kynuramine as substrate after 30 mins by fluorescence assay relative to control. The conditions noted are these: 0.5 h. The essentials:
as §1

Data set [5] addresses T1, Amine oxidase [flavin-containing] A. The data set is described as follows: Inhibition of recombinant human MAO-A using kynuramine as substrate after 30 mins by fluorescence assay.
The nature of data set [6]: Effective permeability of the compound at 100 ug/ml after 18 hrs by PAMPA-BBB assay. For orientation: The PAMPA barrier holds no transporters, so it reflects passive diffusion.
The target in data set [7] is T2, Amine oxidase [flavin-containing] B. The data set is described as follows: Inhibition of recombinant human MAO-B using kynuramine as substrate after 30 mins by fluorescence assay.
The species entered for a further data set is Homo sapiens. The data set is described as follows: Selectivity index, ratio of IC50 for recombinant human MAO-A to IC50 for recombinant human MAO-B. The essentials:
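Ratio of IC50s, each from a sigmoidal curve of initial kynuramine oxidation rate versus log inhibitor concentration. Curves used six concentrations within 0-100 µM, spanning at least three orders of magnitude. IC50s determined in triplicate.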

The nature of data set [8]: Inhibition of rat serum BuChE using butyrylthiocholine iodide as substrate measured after 15 mins by Ellman's method.
Data set [9] addresses Acetylcholinesterase (Electrophorus electricus) (UniProt O42275). As to the kind of experiment: Mixed type inhibition of Electrophorus electricus AChE at 0.1 to 0.5 uM using varying levels of acetylthiocholine iodide as substrate incubated for 15 mins followed by substrate addition by Lineweaver-Burk plot analysis.

Sequence of Amyloid-beta precursor protein (Homo sapiens) (P05067 whole entry): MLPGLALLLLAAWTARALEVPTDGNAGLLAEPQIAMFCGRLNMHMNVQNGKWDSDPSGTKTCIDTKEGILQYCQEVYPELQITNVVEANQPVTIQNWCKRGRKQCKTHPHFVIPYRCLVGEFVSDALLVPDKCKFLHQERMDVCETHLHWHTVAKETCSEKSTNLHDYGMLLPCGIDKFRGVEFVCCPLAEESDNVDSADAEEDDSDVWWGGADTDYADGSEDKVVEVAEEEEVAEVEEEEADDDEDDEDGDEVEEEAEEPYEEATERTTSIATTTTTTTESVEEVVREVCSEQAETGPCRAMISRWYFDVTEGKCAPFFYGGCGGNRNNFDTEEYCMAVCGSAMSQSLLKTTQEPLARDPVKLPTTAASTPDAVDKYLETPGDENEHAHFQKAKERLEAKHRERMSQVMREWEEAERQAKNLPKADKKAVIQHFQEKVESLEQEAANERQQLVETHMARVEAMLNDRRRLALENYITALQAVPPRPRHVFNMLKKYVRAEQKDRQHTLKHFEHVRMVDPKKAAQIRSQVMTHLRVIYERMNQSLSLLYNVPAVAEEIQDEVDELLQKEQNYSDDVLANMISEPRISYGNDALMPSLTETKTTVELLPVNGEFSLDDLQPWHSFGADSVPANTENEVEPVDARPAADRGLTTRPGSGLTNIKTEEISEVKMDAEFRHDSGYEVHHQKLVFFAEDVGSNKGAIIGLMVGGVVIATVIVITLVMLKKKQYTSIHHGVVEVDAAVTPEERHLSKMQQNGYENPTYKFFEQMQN
Sequence of Acetylcholinesterase (O42275 whole entry): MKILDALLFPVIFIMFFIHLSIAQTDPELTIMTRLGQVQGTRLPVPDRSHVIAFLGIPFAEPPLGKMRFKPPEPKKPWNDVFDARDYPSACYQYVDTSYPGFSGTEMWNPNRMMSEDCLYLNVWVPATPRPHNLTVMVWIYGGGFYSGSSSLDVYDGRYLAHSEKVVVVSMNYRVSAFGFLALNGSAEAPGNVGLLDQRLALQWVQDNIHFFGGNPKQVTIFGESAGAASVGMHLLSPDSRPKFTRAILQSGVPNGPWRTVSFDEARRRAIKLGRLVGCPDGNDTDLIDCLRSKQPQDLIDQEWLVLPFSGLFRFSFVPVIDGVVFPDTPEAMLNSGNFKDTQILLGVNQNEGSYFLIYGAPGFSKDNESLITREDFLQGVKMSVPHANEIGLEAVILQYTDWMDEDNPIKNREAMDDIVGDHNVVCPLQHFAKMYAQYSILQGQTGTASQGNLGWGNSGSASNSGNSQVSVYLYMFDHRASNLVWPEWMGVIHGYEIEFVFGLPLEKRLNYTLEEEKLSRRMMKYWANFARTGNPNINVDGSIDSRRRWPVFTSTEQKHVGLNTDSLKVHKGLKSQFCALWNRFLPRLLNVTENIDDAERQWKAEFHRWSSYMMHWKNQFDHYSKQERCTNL
Sequence of Acetylcholinesterase (Electrophorus electricus) (O42275 24-633 limits assumed): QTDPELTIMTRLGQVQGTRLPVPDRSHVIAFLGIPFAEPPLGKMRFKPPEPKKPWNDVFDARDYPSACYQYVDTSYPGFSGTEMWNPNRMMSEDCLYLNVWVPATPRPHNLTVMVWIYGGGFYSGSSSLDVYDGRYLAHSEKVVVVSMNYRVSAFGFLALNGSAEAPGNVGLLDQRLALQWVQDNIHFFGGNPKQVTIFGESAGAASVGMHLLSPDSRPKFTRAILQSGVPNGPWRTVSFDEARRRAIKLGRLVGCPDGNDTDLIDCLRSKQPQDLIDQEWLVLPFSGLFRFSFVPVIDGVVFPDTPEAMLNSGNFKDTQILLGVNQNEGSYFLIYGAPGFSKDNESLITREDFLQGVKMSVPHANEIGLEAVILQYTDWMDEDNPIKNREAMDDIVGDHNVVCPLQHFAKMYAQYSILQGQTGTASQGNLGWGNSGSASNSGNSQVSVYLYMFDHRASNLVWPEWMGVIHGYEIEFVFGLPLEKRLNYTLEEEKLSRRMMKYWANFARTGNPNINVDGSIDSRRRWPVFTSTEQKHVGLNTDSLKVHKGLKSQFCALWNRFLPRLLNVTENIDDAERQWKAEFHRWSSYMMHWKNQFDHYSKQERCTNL

Consider `COc1ccccc1CN(C)CCCCCCn1c(=O)c2cc(OC)c(OC)cc2[s+]1[O-]` (centres undefined), for which the IC50 on Acetylcholinesterase amounted to 0.8 µM. The results for the inhibition (in the data set listed under Rattus norvegicus; in data set [2]) were 28.7% and 38%, respectively. Besides, the Activity in data set [1] is 0.33 equiv. In addition, the inhibition at 10 µM was 23.8% in data set [3] and 12.2% in data set [4].

As to `CCN(CCCCCCn1c(=O)c2cc(OC)c(OC)cc2[s+]1[O-])Cc1ccccc1` (centres undefined), the 50% inhibitory concentration (IC50) on Acetylcholinesterase worked out at 0.38 µM. For the same molecule, the figures for the inhibition (in the data set listed under Rattus norvegicus; in [2]) were 8.1% and 29.2%, respectively. The Activity in data set [1] is 0.23 equiv. In addition, the inhibition at 10 µM in data set [3] turned out to be 21.5%; in [4] it was 14.6%.

With `CCN(CCCCCCn1sc2cc(OC)c(OC)cc2c1=O)Cc1ccccc1OC`, the IC50 came out at 0.46 µM at Acetylcholinesterase and 7.9 µM in data set [5]. In addition, the inhibition turned out to be 46.9% in the data set listed under Rattus norvegicus and 48% in [2]. Besides, the Activity in data set [1] was found to be 0.28 equiv. Further, the inhibition at 10 µM in data set [4] worked out at 43.8%. This molecule yielded a Papp at 18 h, 100 ug/ml in data set [6] of 4.32 ×10⁻⁶ cm/s.

Turning to `CCN(CCCCCCN1C(=O)c2cc(OC)c(OC)cc2S1(=O)=O)Cc1ccccc1`, the IC50 on Acetylcholinesterase is 13.1 µM. Also, the inhibition in the data set filed under Rattus norvegicus was determined as 35.7%; in [2], 6%. Further, in [1], the Activity stood at 0.2 equiv. The figures for the inhibition at 10 µM in [3] and in data set [4] were 30.2% and 38.9%, respectively.

`COc1ccccc1CN(C)CCCCCCN1C(=O)c2cc(OC)c(OC)cc2S1(=O)=O`: the IC50 on Acetylcholinesterase was found to be 1.02 µM. Moreover, the results for the inhibition (in the data set filed under Rattus norvegicus; in data set [2]) were < 5% and 23.9%, respectively. Besides, the Activity in data set [1] amounted to 0.16 equiv. Further, the results for the inhibition at 10 µM in data set [3] and in data set [4] were 28.1% and 29.2%, respectively.

`CCN(CCCCn1sc2cc(OC)c(OC)cc2c1=O)Cc1ccc(N(C)C)cc1`: the IC50 worked out at 8.85 µM against Acetylcholinesterase, 15.9 µM in data set [5] and 18.8 µM in data set [7]. Moreover, the inhibition in the data set filed under Rattus norvegicus was 23.2%; in data set [2], 32.5%. For the same molecule, in data set [1], the Activity is 2.14 equiv. Besides, the Ratio IC50 in the data set filed under Homo sapiens was determined as 0.85.

For the molecule `COc1cc2c(cc1OC)C(=O)C(CC1CCN(Cc3ccccc3)CC1)C2` (centres undefined) [DONEPEZIL], half-maximal inhibition in data set [8] (IC50) required 21.4 µM.

`COc1cc2sn(CCCCN(C)Cc3ccccc3)c(=O)c2cc1OC`: the IC50 at Acetylcholinesterase came out at 1.2 µM; in data set [5], 8.9 µM; in data set [7], 19.7 µM. Also, the inhibition in the data set filed under Rattus norvegicus was 14.7%; in [2], 17.3%. Further, the Activity in data set [1] amounted to 0.21 equiv. Moreover, in the data set listed under Homo sapiens, the Ratio IC50 is 0.45.

On to `COc1cc2sn(CCCCCCN(C)Cc3ccccc3)c(=O)c2cc1OC`, for which the 50% inhibitory concentration (IC50) was 0.35 µM on Acetylcholinesterase, 23 µM in data set [5] and 13.2 µM in data set [7]. Moreover, the inhibition in the data set listed under Rattus norvegicus came out at 23.1%; in data set [2], 4.3%. Moreover, the Activity in data set [1] was determined as 0.29 equiv. Further, the Ratio IC50 in the data set listed under Homo sapiens was 1.74.

Take `CCN(CCCCCCn1sc2cc(OC)c(OC)cc2c1=O)Cc1ccccc1`: the IC50 was 0.29 µM at Acetylcholinesterase, 8.2 µM in data set [5] and 20.1 µM in data set [7]. Further, the inhibition in the data set listed under Rattus norvegicus came to 48.2%; in data set [2], 35.4%. Also, the Activity in data set [1] stood at 0.27 equiv. Also, the Ratio IC50 in the data set listed under Homo sapiens amounted to 0.41. This molecule showed a Papp at 18 h, 100 ug/ml in data set [6] of 15.6 ×10⁻⁶ cm/s. For the same molecule, in data set [9], the inhibition result is “Active”.

`COc1ccccc1CN(C)CCCCCCn1sc2cc(OC)c(OC)cc2c1=O`: the IC50 amounted to 0.61 µM at Acetylcholinesterase, 19.9 µM in [5] and 13.7 µM in data set [7]. Also, the inhibition turned out to be 28.8% in the data set filed under Rattus norvegicus and 20.2% in data set [2]. Further, the Activity in data set [1] is 0.26 equiv. For the same molecule, the Ratio IC50 in the data set filed under Homo sapiens was 1.45.
